{"source": "ChEMBL document CHEMBL4619801", "about": "“Discovery of Phthalazinone Derivatives as Novel Hepatitis B Virus Capsid Inhibitors” (J Med Chem, 2020)", "key": {"[1]": {"assay": "Drug metabolism in human liver microsomes assessed as compound level by measuring LC-MS area of metabolite-M1 at 3 uM in presence of NADPH incubated for 60 mins by UPLC-UV/QTOF MS analysis", "type": "ADME, Microsome", "details": "1 h; call rule not given here", "procedure,_shortened": "(§1)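 Each incubation held liver microsomes (human, monkey, dog, rat or mouse) at 0.5 mg/mL with 3.0 μM compound in 100 mM potassium phosphate, pH 7.4. After 3 min prewarming at 37 °C, the reaction was started with 1 mM NADPH. It was stopped at 60 min with ice-cold acetonitrile. Parent remaining and metabolites were judged from relative UV area.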"}, "Hepatitis B virus [2]": {"tested_on": "Hepatitis B virus", "assay": "Antiviral activity against Hepatitis B virus assessed as reduction in HBV DNA-free capsid formation", "type": "functional, organism-based"}, "[3]": {"assay": "Half life in Sprague-Dawley rat at 20 mg/kg, po dosed as single administration", "type": "ADME, organism-based", "details": "in vivo"}, "[4]": {"assay": "Tmax in Sprague-Dawley rat at 20 mg/kg, po dosed as single administration", "type": "ADME, organism-based", "details": "in vivo"}, "[5]": {"assay": "Cmax in Sprague-Dawley rat at 20 mg/kg, po dosed as single administration", "type": "ADME, organism-based", "parameters": "dose 20 mg/kg, route oral", "details": "in vivo"}, "[6]": {"assay": "AUC (0 to t) in Sprague-Dawley rat at 20 mg/kg, po dosed as single administration", "type": "ADME, organism-based", "details": "in vivo"}, "[7]": {"assay": "Oral bioavailability in Sprague-Dawley rat at 20 mg/kg dosed as single administration", "type": "ADME, organism-based", "details": "in vivo"}, "[8]": {"assay": "AUC (0 to t) in Sprague-Dawley rat at 2 mg/kg, iv dosed as single administration", "type": "ADME, organism-based", "details": "in vivo"}, "[9]": {"assay": "Retention time of the compound by […]", "type": "physicochemical"}, "[10]": {"assay": "Drug metabolism in monkey liver microsomes assessed as compound level by measuring LC-MS area of metabolite-M1 at 3 uM in presence of NADPH incubated for 60 mins by UPLC-UV/QTOF MS analysis", "type": "ADME, Macaca mulatta, Microsome", "details": "rhesus monkey, 1 h", "procedure,_shortened": "as §1"}, "[11]": {"assay": "Drug metabolism in dog liver microsomes assessed as compound level by measuring LC-MS area at 3 uM in presence of NADPH incubated for 60 mins by UPLC-UV/QTOF MS analysis", "type": "ADME, Canis lupus familiaris, Microsome", "details": "1 h", "procedure,_shortened": "as §1"}, "[12]": {"assay": "Drug metabolism in dog liver microsomes assessed as compound level by measuring LC-MS area of metabolite-M1 at 3 uM in presence of NADPH incubated for 60 mins by UPLC-UV/QTOF MS analysis", "type": "ADME, Canis lupus familiaris, Microsome", "details": "1 h", "procedure,_shortened": "as §1"}, "[13]": {"assay": "Drug metabolism in rat liver microsomes assessed as compound level by measuring LC-MS area at 3 uM in presence of NADPH incubated for 60 mins by UPLC-UV/QTOF MS analysis", "type": "ADME, Microsome", "details": "1 h", "procedure,_shortened": "as §1"}, "[14]": {"assay": "Drug metabolism in rat liver microsomes assessed as compound level by measuring LC-MS area of metabolite-M1 at 3 uM in presence of NADPH incubated for 60 mins by UPLC-UV/QTOF MS analysis", "type": "ADME, Microsome", "details": "1 h", "procedure,_shortened": "as §1"}, "[15]": {"assay": "Drug metabolism in mouse liver microsomes assessed as compound level by measuring LC-MS area at 3 uM in presence of NADPH incubated for 60 mins by UPLC-UV/QTOF MS analysis", "type": "ADME, Microsome", "details": "1 h", "procedure,_shortened": "as §1"}, "[16]": {"assay": "Drug metabolism in mouse liver microsomes assessed as compound level by measuring LC-MS area of metabolite-M1 at 3 uM in presence of NADPH incubated for 60 mins by UPLC-UV/QTOF MS analysis", "type": "ADME, Microsome", "details": "1 h", "procedure,_shortened": "as §1"}, "[17]": {"assay": "Drug metabolism in mouse liver microsomes assessed as compound level by measuring LC-MS area of metabolite-M2 at 3 uM in presence of NADPH incubated for 60 mins by UPLC-UV/QTOF MS analysis", "type": "ADME, Microsome", "details": "1 h", "procedure,_shortened": "as §1"}, "[18]": {"assay": "Drug metabolism in human liver microsomes assessed as compound level by measuring UV-area at 3 uM in presence of NADPH incubated for 60 mins by UPLC-UV/QTOF MS analysis", "type": "ADME, Microsome", "details": "1 h", "procedure,_shortened": "as §1"}, "[19]": {"assay": "Drug metabolism in human liver microsomes assessed as compound level by measuring UV-area of metabolite-M1 at 3 uM in presence of NADPH incubated for 60 mins by UPLC-UV/QTOF MS analysis", "type": "ADME, Microsome", "details": "1 h", "procedure,_shortened": "as §1"}, "[20]": {"assay": "Drug metabolism in monkey liver microsomes assessed as compound level by measuring UV-area at 3 uM in presence of NADPH incubated for 60 mins by UPLC-UV/QTOF MS analysis", "type": "ADME, Macaca mulatta, Microsome", "details": "rhesus monkey, 1 h", "procedure,_shortened": "as §1"}, "[21]": {"assay": "Drug metabolism in dog liver microsomes assessed as compound level by measuring UV-area at 3 uM in presence of NADPH incubated for 60 mins by UPLC-UV/QTOF MS analysis", "type": "ADME, Canis lupus familiaris, Microsome", "details": "1 h", "procedure,_shortened": "as §1"}, "[22]": {"assay": "Drug metabolism in dog liver microsomes assessed as compound level by measuring UV-area of metabolite-M1 at 3 uM in presence of NADPH incubated for 60 mins by UPLC-UV/QTOF MS analysis", "type": "ADME, Canis lupus familiaris, Microsome", "details": "1 h", "procedure,_shortened": "as §1"}, "[23]": {"assay": "Drug metabolism in rat liver microsomes assessed as compound level by measuring UV-area at 3 uM in presence of NADPH incubated for 60 mins by UPLC-UV/QTOF MS analysis", "type": "ADME, Microsome", "details": "1 h", "procedure,_shortened": "as §1"}, "[24]": {"assay": "Drug metabolism in rat liver microsomes assessed as compound level by measuring UV-area of metabolite-M1 at 3 uM in presence of NADPH incubated for 60 mins by UPLC-UV/QTOF MS analysis", "type": "ADME, Microsome", "details": "1 h", "procedure,_shortened": "as §1"}, "[25]": {"assay": "Drug metabolism in mouse liver microsomes assessed as compound level by measuring UV-area at 3 uM in presence of NADPH incubated for 60 mins by UPLC-UV/QTOF MS analysis", "type": "ADME, Microsome", "details": "1 h", "procedure,_shortened": "as §1"}, "[26]": {"assay": "Drug metabolism in mouse liver microsomes assessed as compound level by measuring UV-area of metabolite-M2 at 3 uM in presence of NADPH incubated for 60 mins by UPLC-UV/QTOF MS analysis", "type": "ADME, Microsome", "details": "1 h", "procedure,_shortened": "as §1"}, "[27]": {"assay": "Drug metabolism in human liver microsomes at 3 uM in presence of NADPH incubated for 60 mins by UPLC-UV/QTOF MS analysis relative to control", "type": "ADME, Microsome", "details": "read-out: Drug metabolism", "procedure,_shortened": "as §1"}, "[28]": {"assay": "Drug metabolism in dog liver microsomes at 3 uM in presence of NADPH incubated for 60 mins by UPLC-UV/QTOF MS analysis relative to control", "type": "ADME, Canis lupus familiaris, Microsome", "details": "read-out: Drug metabolism", "procedure,_shortened": "as §1"}, "[29]": {"assay": "Drug metabolism in rat liver microsomes at 3 uM in presence of NADPH incubated for 60 mins by UPLC-UV/QTOF MS analysis relative to control", "type": "ADME, Microsome", "details": "read-out: Drug metabolism", "procedure,_shortened": "as §1"}, "[30]": {"assay": "Drug metabolism in mouse liver microsomes at 3 uM in presence of NADPH incubated for 60 mins by UPLC-UV/QTOF MS analysis relative to control", "type": "ADME, Microsome", "procedure,_shortened": "as §1"}, "[31]": {"assay": "Drug level in Sprague-Dawley rat liver at 20 mg/kg, po dosed as single administration measured up to 24 hrs", "type": "ADME, organism-based", "details": "in vivo"}, "[32]": {"assay": "Drug level in CD1 mouse liver at 20 mg/kg, po dosed as single administration measured up to 24 hrs", "type": "ADME, organism-based", "details": "in vivo", "procedure,_shortened": "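ICR (CD-1) mice were dosed orally at 20 mg/kg. At set times (1, 3, 8 and 24 h), blood was taken from the heart and portal vein under isoflurane anesthesia and spun to plasma. Livers were removed after portal vein perfusion, rinsed in saline, weighed and homogenized in saline (5 mL/g). Samples were analysed by UPLC–MS/MS in positive electrospray mode.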"}, "Hepatitis B virus [33]": {"tested_on": "Hepatitis B virus", "assay": "Antiviral activity against HBV infected in human HepG2.2.15 cells assessed as reduction in cytoplasmic HBV-DNA replication incubated for 8 days by real-time PCR analysis", "type": "functional, organism-based", "details": "HepG2 2.2.15, 192 h"}}}
{"smiles": "Cc1cc(-c2ccc(F)nc2F)nn(Cc2ccc(Cl)cc2)c1=O", "values": [{"measurement": "Activity", "setting": "[1]", "value": 2.64, "unit": "×10³ No_unit"}, {"measurement": "IC50", "setting": "Hepatitis B virus [2]", "value": 87, "unit": "nM"}, {"measurement": "half-life", "setting": "[3]", "value": 2.96, "unit": "h"}, {"measurement": "Tmax", "setting": "[4]", "value": 0.25, "unit": "h"}, {"measurement": "Cmax", "setting": "[5]", "value": 352, "unit": "ng/mL"}, {"measurement": "AUC(0-t)", "setting": "[6]", "value": 1100, "unit": "ng·h/mL"}, {"measurement": "bioavailability", "setting": "[7]", "value": 25.3, "unit": "%"}, {"measurement": "AUC(0-t)", "setting": "[8]", "value": 428, "unit": "ng·h/mL"}, {"measurement": "Retention_time", "setting": "[9]", "value": 7.3, "unit": "min"}, {"measurement": "Activity", "setting": "[10]", "value": 8.3, "unit": "×10³ No_unit"}, {"measurement": "Activity", "setting": "[11]", "value": 3.09, "unit": "×10³ No_unit"}, {"measurement": "Activity", "setting": "[12]", "value": 5.97, "unit": "×10³ No_unit"}, {"measurement": "Activity", "setting": "[13]", "value": 7.4, "unit": "×10³ No_unit"}, {"measurement": "Activity", "setting": "[14]", "value": 3.05, "unit": "×10³ No_unit"}, {"measurement": "Activity", "setting": "[15]", "value": 1, "unit": "×10³ No_unit"}, {"measurement": "Activity", "setting": "[16]", "value": 10.3, "unit": "×10³ No_unit"}, {"measurement": "Activity", "setting": "[17]", "value": 0.79, "unit": "×10³ No_unit"}, {"measurement": "Activity", "setting": "[18]", "value": 82, "unit": "×10³ No_unit"}, {"measurement": "Activity", "setting": "[19]", "value": 51.3, "unit": "×10³ No_unit"}, {"measurement": "Activity", "setting": "[20]", "value": 34.1, "unit": "×10³ No_unit"}, {"measurement": "Activity", "setting": "[21]", "value": 26.3, "unit": "×10³ No_unit"}, {"measurement": "Activity", "setting": "[22]", "value": 84.6, "unit": "×10³ No_unit"}, {"measurement": "Activity", "setting": "[23]", "value": 44.8, "unit": "×10³ No_unit"}, {"measurement": "Activity", "setting": "[24]", "value": 56.7, "unit": "×10³ No_unit"}, {"measurement": "Activity", "setting": "[25]", "value": "< 5", "unit": "×10³ No_unit"}, {"measurement": "Activity", "setting": "[26]", "value": 15.4, "unit": "×10³ No_unit"}, {"measurement": "metabolised at 1 h, 3 µM", "setting": "[27]", "value": 34, "unit": "%"}, {"measurement": "metabolised at 1 h, 3 µM", "setting": "[28]", "value": 79, "unit": "%"}, {"measurement": "metabolised at 1 h, 3 µM", "setting": "[29]", "value": 64, "unit": "%"}, {"measurement": "metabolised at 1 h, 3 µM", "setting": "[30]", "value": "> 95", "unit": "%"}, {"measurement": "Drug uptake", "setting": "[31]", "value": "Not Active"}, {"measurement": "Drug uptake", "setting": "[32]", "value": "Not Active"}, {"measurement": "IC50", "setting": "Hepatitis B virus [33]", "value": 98, "unit": "nM"}]}
